Data reported in ChEMBL document CHEMBL2331219, “Synthesis and anti-Candida activity of novel 2-hydrazino-1,3-thiazole derivatives” (Bioorg Med Chem Lett, 2013).
In brackets after ≈: the same amount, converted by molar mass.

What was measured:
Nakaseomyces glabratus [1] = experiment: Antifungal activity against voriconazole-resistant Candida glabrata clinical isolate 730 assessed as growth inhibition after 24 to 48 hrs by CLSI microbroth dilution method; type: functional
Method in brief: (§1)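 Microbroth dilution per CLSI M27-A3. Isolates subcultured for purity, incubated at 35 °C; five colonies >1 mm suspended in saline, adjusted to 0.5 × 10³ to 2.5 × 10³ in RPMI 1640 buffered to pH 7.0 with 0.165 M MOPS. Compounds diluted in RPMI to final […]. Read visually after 24 h and 48 h at 35 °C; MIC judged by turbidity against drug-free growth control.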

Candida albicans [2] = experiment: Antifungal activity against azole-resistant Candida albicans clinical isolate 7.O.A assessed as growth inhibition after 24 to 48 hrs by CLSI microbroth dilution method; type: functional; method in brief: as §1
Candida albicans [3] = experiment: Antifungal activity against fluconazole-resistant Candida albicans clinical isolate 5.O.A assessed as growth inhibition after 24 to 48 hrs by CLSI microbroth dilution method; type: functional; method in brief: as §1
Candida parapsilosis [4] = experiment: Antifungal activity against anidulafungin-resistant Candida parapsilosis isolate 22019 assessed as growth inhibition after 24 to 48 hrs by CLSI microbroth dilution method; type: functional; conditions: Lodderomyces parapsilosis; method in brief: as §1
Candida albicans [5] = experiment: Antifungal activity against caspofungin-resistant Candida albicans assessed as growth inhibition after 24 to 48 hrs by CLSI microbroth dilution method
Nakaseomyces glabratus [6] = experiment: Antifungal activity against voriconazole-resistant Candida glabrata clinical isolate 724 assessed as growth inhibition after 24 to 48 hrs by CLSI microbroth dilution method; type: functional; method in brief: as §1
Nakaseomyces glabratus [7] = experiment: Antifungal activity against fluconazole-resistant Candida glabrata isolate 6258 assessed as growth inhibition after 24 to 48 hrs by CLSI microbroth dilution method; type: functional; method in brief: as §1
Candida parapsilosis [8] = experiment: Antifungal activity against anidulafungin-resistant Candida parapsilosis ANF8 assessed as growth inhibition after 24 to 48 hrs by CLSI microbroth dilution method; type: functional; conditions: Lodderomyces parapsilosis; method in brief: as §1
[9] = Cytotoxicity against mouse NIH/3T3 cells assessed as cell viability at 62.5 ug/mL after 24 hrs by MTT assay relative to control; type: cell-based, NIH3T3; conditions: read-out: Activity
Method in brief: (§2)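 NIH/3T3 fibroblasts kept in DMEM with 10% fetal calf serum, penicillin/streptomycin, 37 °C, 5% CO2. Cells seeded at 2 × 10⁴ cells/mL, grown 24 h, then given compound (DMSO stock diluted in medium, final DMSO <0.1%) for 24 h. MTT at 0.5 mg/mL final added for 4 h, formazan dissolved in DMSO, absorbance read at 540 nm. Triplicate wells, mean ± SD, assay run twice.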

[10] = Cytotoxicity against mouse NIH/3T3 cells assessed as cell viability at 1 ug/mL after 24 hrs by MTT assay relative to control; type: cell-based, NIH3T3; conditions: read-out: Activity; method in brief: as §2
[11] = Cytotoxicity against mouse NIH/3T3 cells assessed as cell viability at 0.5 ug/mL after 24 hrs by MTT assay relative to control; type: cell-based, NIH3T3; conditions: read-out: Activity; method in brief: as §2
[12] = Cytotoxicity against mouse NIH/3T3 cells assessed as cell viability at 31.3 ug/mL after 24 hrs by MTT assay relative to control; type: cell-based, NIH3T3; conditions: read-out: Activity; method in brief: as §2
[13] = Aqueous solubility in PBS buffer at pH 7.0; type: physicochemical

| Structure (SMILES) | MIC (Nakaseomyces glabratus [1]) [µg/mL] | MIC (Candida albicans [2]) [µg/mL] | MIC (Candida albicans [3]) [µg/mL] | MIC (Candida parapsilosis [4]) [µg/mL] | MIC (Candida albicans [5]) [µg/mL] | MIC (Nakaseomyces glabratus [6]) [µg/mL] | MIC (Nakaseomyces glabratus [7]) [µg/mL] | MIC (Candida parapsilosis [8]) [µg/mL] | viability at 24 h, 62.5 ug/mL [9] [%] | viability at 24 h, 1 ug/mL [10] [%] | viability at 24 h, 0.5 ug/mL [11] [%] | viability at 24 h, 31.3 ug/mL [12] [%] | solubility [13] [µM] |
| --- | --- | --- | --- | --- | --- | --- | --- | --- | --- | --- | --- | --- | --- |
| C/C(=N\Nc1nc([C@@H]2CCCN2C(=O)OCc2ccccc2)cs1)c1ccc2c(c1)CCC2 | > 16 | > 16 | > 16 | > 16 | > 16 | > 16 | > 16 | > 16 | – | – | – | – | – |
| C/C(=N\Nc1nc([C@H](C)N)cs1)c1ccc2c(c1)CCC2 | 8 (≈ 26.6 µM) | > 16 | > 16 | 8 (≈ 26.6 µM) | 16 (≈ 53.3 µM) | 8 (≈ 26.6 µM) | 0.125 (≈ 0.416 µM) | 0.5 (≈ 1.66 µM) | 32.4 | 92.6 | 93.6 | 36.2 | 700 (≈ 210 µg/mL) |
| C/C(=N\Nc1nc([C@@H](N)Cc2ccccc2)cs1)c1ccc2c(c1)CCC2 | > 16 | > 16 | > 16 | > 16 | > 16 | > 16 | > 16 | > 16 | – | – | – | – | 150 (≈ 56.5 µg/mL) |
| C/C(=N\Nc1nc([C@@H]2CCCN2)cs1)c1ccc2c(c1)CCC2 | 16 (≈ 49 µM) | > 16 | > 16 | > 16 | > 16 | > 16 | > 16 | > 16 | – | – | – | – | 900 (≈ 294 µg/mL) |
| COc1ccc(O)c(-c2csc(N/N=C(/C)C3CCc4ccccc43)n2)c1 (centres undefined) | 16 (≈ 42.2 µM) | > 16 | > 16 | > 16 | > 16 | > 16 | > 16 | > 16 | – | – | – | – | < 50 |
| COc1ccc(O)c(-c2csc(N/N=C/c3ccc4c(c3)OCO4)n2)c1 | > 16 | > 16 | > 16 | > 16 | > 16 | > 16 | > 16 | > 16 | – | – | – | – | – |
| COc1ccc(O)c(-c2csc(NN=C3CCCCC3)n2)c1 | 8 (≈ 25.2 µM) | > 16 | > 16 | 16 (≈ 50.4 µM) | > 16 | > 16 | 16 (≈ 50.4 µM) | > 16 | – | – | – | – | – |
| COc1ccc(O)c(-c2csc(N/N=C/c3ccc4ccccc4c3)n2)c1 | > 16 | 2 (≈ 5.33 µM) | > 16 | > 16 | > 16 | > 16 | > 16 | > 16 | 52.7 | 69.2 | 83.7 | 45.3 | – |
| COc1ccc(O)c(-c2csc(N/N=C/c3c[nH]c4ccccc34)n2)c1 | 0.5 (≈ 1.37 µM) | 0.5 (≈ 1.37 µM) | 0.25 (≈ 0.686 µM) | > 16 | 2 (≈ 5.49 µM) | > 16 | > 16 | 0.25 (≈ 0.686 µM) | 50.2 | 80.6 | 91.9 | 70.6 | – |
| COc1ccc(O)c(-c2csc(N/N=C/c3cnc4ccccn34)n2)c1 | > 16 | > 16 | > 16 | > 16 | > 16 | > 16 | > 16 | > 16 | – | – | – | – | – |
| COc1ccc(O)c(-c2csc(N/N=C/c3cc4ccccc4o3)n2)c1 | > 16 | > 16 | > 16 | > 16 | > 16 | > 16 | > 16 | > 16 | – | – | – | – | – |
